This sample holds only a part of the variants without activity.
B1: tRNA (parent)
chain: GUUCCGUUGGCGUAAUGGUAACGCGUCUCCCUCCUAAGGAGAAGACUGCGGGUUCGAGUCCCGUACGGAACG

Variants of: B1
Assay: yeast fitness relative to wild type (ratio to wild type); higher = fitter; tRNA-Arg(CCU), competitive growth, 37 C, YPD
Procedure, shortened: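 Genotype frequency changes were the basis for Darwinian fitness relative to wild type. The frequencies came from 100-nucleotide paired-end sequencing of gene amplicons from the start population and each end population of pooled yeast strains with tRNA-Arg(CCU) gene variants at the native locus. Competition ran in YPD at 37°C for 24 hours in six replicates, genotypes needed ≥ 100 starting reads, and estimates < 0.5 were set to 0.5.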

Row | Variant | yeast fitness
1 | GUUCCCUUGGAGUAAUGGUAACGCGUCUCCCACCUAAGGAGGAGACUGCGGGUUUGAGUCCCGUACGGAACG | 0.605
2 | GUUCCCUUGGCGUAAUGGUAAAGCGUCUCCCUGCUAAGGAGAAGACUCCGGGUUCGAGUCCCGUACGGAACG | ≤ 0.5
3 | GUUCCCUUGGCGUAAUGGUAACGCGUCUGCCUCCUAAGGAGAAGACUGCGGGUUCGAGUCCCGUAGGGAACG | ≤ 0.5
4 | GUUCCCUUGGCGUAAUGGUAACGCGUCUCCCUCCUAAGGAGAAGACUGUGGGCUCGAGUCGCGUACGGAACG | ≤ 0.5
5 | GUUCCCUUGGCGUAAUGGUAACGCGUGCCCCUCCUAAGGAGAAGACUGCGGGUUCGAGUCCGGUACGGAACG | ≤ 0.5
6 | GUUCCCUUGGUGUAAUGGUAACGCGUCUCCCUCCUAAGGAGAAGACUGCGGGUUCCAGUCCCGUACGGCACG | ≤ 0.5
7 | GUUCCCUUGGAGUAAUGGUAACUCGUCUCCCUCCUAAGGAGAAGACUCCGGGUUCGAGUCCCGUACGGAACG | ≤ 0.5
8 | GUUCCCUUGGCGUAAUGGUAACGUGUCUCCCUCCUAAGGAGAAGACUGCGGGUUCGAGUCCCGUACGGAACG | 0.751
9 | GUUCCCUUGGCGUAAUGGUAACGCGUCUCCUUCCUAAGAAGAAGAGUGCGGGUUCGAGUCCCGUACGGAACG | ≤ 0.5
10 | GUUCCCUUGGCGUAAUGGUAACGCGUCUCCCUUCUAAGGAGAAGACUGCGGGUUCGAGUCCCGUACGGAACG | 0.644
11 | GUUCCCUUGGCGUAAUGGUAACGCGUCUCCCUCCUAAGGAGAAGCCUGCGGGUUCGAGUCCCGUACCGAACG | 0.536
12 | GUUCCCUUGGCGUAAUGGUAACGUGUCUCCCUCCUAAGGAGAAGACUGCGGAUUCGAGUCCCGUACGGAACG | ≤ 0.5
13 | GUUCCCUUGGCGUAAUGGUAACGCGUCUCCCUCCUAAGGAGAAGAUUGCGGGUUCGAGUCCCGUACGGAACG | 0.966
14 | GUUCCCUUGGCGUAAUGGUAACGCGUCUCCCUCCUAAGGAGAAGAGUGCGGGUUCGAGUCCCGUACGGACCG | 0.511
15 | GUUCCCUUGGCGUAAUGGUAACGCGUAUCGCUCCUAAGGACAAGACUGCGGGUUCGAGUCGUGUACGGUACG | ≤ 0.5
16 | GUUCCCUUGGCGUAAUGGUAACGCGUCUCCCUCUUAAGGAGAAGACUGCGGCUUCGAGUCCCGUACGGAACG | 0.565
17 | GUUCCCUUGGCGUAAUGGUAACGCGUUUCCCUCCUAAGGAGAAGACUGCGGGUUCGCGUCCCGUACGGAUCG | 0.537
18 | GUUCCCUUGGGGUAAUGGUAACGCGUUUCCCUCCUAAGGAGGAGACUGCGGGUUCGAGUCCCGUAUGGAACG | 0.552
19 | GUUCCCUUGGCGUAAUGGUAACGCGUCUCCCUCGUAAGGAGAAGACUGCGGGUUCGAGUCCCGUACGGCACG | ≤ 0.5

Row | Variant | yeast fitness
20 | GUUCCCUUGGCGUAAUGGUAACGCGUCUCCCUCCUAAGGAGAAGACUGCGGGUUCGAGUCCCGUACGGAUCG | 0.823
21 | GUUCCCUUGGUGUAAUGGUAACGCGUGUCCCUCCUAAGGACAAGACUGCGGGUUCGAGUCCCGUACGGAACG | ≤ 0.5
22 | GUUCCCUUGGUGUAAUGGUAACGCGUCUCCGUCCUGAGGAGAAGACUGCGGGUUCGAGUCCCGUACGGAACG | 0.66
23 | GUUCCCUUGGAGUAAUGGUAACGCGUCUCCCUCCUAAGGAGAAGCCUGCGGGUUCGAGUUCCGUACGGAACG | ≤ 0.5
24 | GUUCCCUUGGCGUAAUGGUAACGAGUCUCCCUCCUAAGGAGAAGACUGCGGGUUCGAGUCCCGUACGGUACG | ≤ 0.5
25 | GUUCCCUUGGCGUAAUGGUAACGCGUCUCCCUUCUAACGAGAAGACUGCGGCUUCGAGUCCUGUACGGAACG | ≤ 0.5
26 | GUUCCCUUGGCGUAAUGGUAACGCGUCUCCCUCCUAAGGAGAAGACUGCGGGUUCGAGUCCCGUACGGCACG | 0.852
27 | GUUCCCUUGGCGUAAUGGUAACGCGUCUCCCUCCUAAGGAGAAGACUGCGGGUUCGAGUCCCGUACGGUACG | 0.976
28 | GUUCCCUUGGAGUAAUGGUAACGCGUCUCCCACCUAAGGAGGAGACUGCGGGUUUGAGUCUCGUACGGAACG | ≤ 0.5
29 | GUUCCCUUGGCGUAAUGGUAACGCGUCUCCCUCCUAAGGAGAAGACUGCGGGUUCGAGUCCCGUGUGGAACG | 0.84
30 | GUUCCCUUGGCGUAAUGGUAACGCGUCUCCCUCAUAAGGAGAAGACUGCGGGUUCGAGUCCCGUACGGAACG | 0.611
31 | GUUCCCUUGGCGUAAUGGUAACGCGUCUCCCUCUUAAGGAGAAGACUGCGGGUUCGAGUCCCGUACGGAACG | 0.648
32 | GUUCCCUUGGCGUAAUGGUAACGCGUCUGCCUCCUAAGGAGAAGACUGCGGGUUCGAGUCUCGUACGGAACG | ≤ 0.5
33 | GUUCCCUUGGCGUAAUGGUAACGCGUCUCCAUCCUCAGGAGAAAACUGCGGGUUCGUGUCCCGUAAGGAACG | ≤ 0.5
34 | GUUCCCUUGGCGUAAUGGUAACGCGUCUCCCUCCUAAGGAGAAGGCUGCGGGUUCGAGUCCCGUACGGAACG | 0.823
35 | GUUCCCUUGGCGUAAUGGUAACGGGUGUACCUCUUAAGGAGAAGACUGCGGGAUCGAGUCCCGUACGGAGCG | ≤ 0.5
36 | GUUCCCUUGGCGUAAUGGUAACGUGUCUCCCUCCUAACGGGAAGACCGCGGGUUCGAGUCCCGUACGGAACG | ≤ 0.5
37 | GUUCCCUUGGCGUAAUGGUAAGGCGUGUCCCUCCUAAGGAGAAGUCUGCGGGUUCGGGUCCCGUACGGAGCG | ≤ 0.5

— the RNAGym collection of RNA variant scans (doi:10.1126/science.aae0568)
